Results as given in paper PMC3855573 (Biochemistry, 2013).
Where “and” joins values, the source holds several entries; their conditions need not be identical. Equal entries are not always repeated. Where two headings read alike, the source gives them in different places.

Columns and labels:
MV FlAsH = MV FlAsH (Gallus gallus, UniProt Q02440, D297C/G292C/I296C/S293C/V295G); test: Actin-activated steady-state ATPase, NADH coupled assay; format: biochemical, chicken; details: 20 μM actin, 25°C
[1] = read-out: KD of Mg for free ADP; previously determined; cited from earlier work
acto-MV FlAsH = acto-MV FlAsH (Gallus gallus, UniProt Q02440, D297C/G292C/I296C/S293C/V295G); test: Mg dependence of ADP release rate constants; format: binding, chicken; details: read-out: KD.Mg, Eq. 14
Procedure, shortened: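 Acto-MV FlAsH·mantdADP (final 0.25 μM MV FlAsH, 0.5 μM actin, 10 μM mantdADP) stopped-flow mixed with 1 mM ATP at 25°C. Buffer: K50TCEP, pH 7.0, with 0.5–10 mM MgCl2; free Mg calculated from stability constants. FRET read with 365 nm excitation and 515 nm long-pass emission. Biexponential rate constants vs free Mg fitted to Eq. 14 to extrapolate Mg-free and Mg-saturated values and KD.Mg.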

actin-activated ATPase rate (MV FlAsH; K50 buffer containing 4 mM EDTA (Mg free))	reduction in actin-activated ATPase activity (MV FlAsH; high free Mg (3–9 mM) versus low free Mg (0.1–0.3 mM))	Kd (acto-MV FlAsH; actomyosin V strong ADP binding conformation)	Kd (acto-MV FlAsH; actomyosin V weak ADP binding conformation)	Structure (SMILES)	Kd [1]
0.06 s⁻¹	–	–	–	O=C(O)CN(CCN(CC(=O)O)CC(=O)O)CC(=O)O [EDTA, reference compound]	–
–	50–60% and 60%	900 ± 400 µM	600 ± 300 µM	[Mg+2] [Mg, magnesium]	350 ± 300 µM
